Reference: ChEMBL document CHEMBL3596157, “Heteroaromatic analogs of the resveratrol analog DMU-212 as potent anti-cancer agents” (2015)

Key:
Type in all cases: functional
CAKI-1 = assay: Growth inhibition of human Caki1 cells after 48 hrs by SRB assay; details: CAKI-1, 48 h
How it was run: (§1)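 NCI-60 panel screen. Cells exposed for 48 h to five concentrations (10−4, 10−5, 10−6, 10−7 and 10−8 M). Sulforhodamine B optical density is read just before compound addition (time zero) and after 48 h, for both treated and vehicle-control wells. Percent growth is calculated against control. GI50 is the concentration giving a 50% reduction in net cell growth relative to cell numbers on day 0.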

[1] = Growth inhibition of human Hs578T cells after 48 hrs by SRB assay; details: Hs-578T; how it was run: as §1
HL-60(TB) = assay: Growth inhibition of human HL-60(TB) cells after 48 hrs by SRB assay; details: HL-60, 48 h
How it was run: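 NCI-60 panel screen: cells were exposed to test agent at five concentrations (10−4, 10−5, 10−6, 10−7 and 10−8 M) for 48 h. Sulforhodamine B optical density was read at time zero and after exposure to compound or vehicle control, and growth percentage versus control was calculated. GI50 was taken as the concentration giving a 50% reduction in net cell growth relative to day 0 cell numbers.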

SR = assay: Growth inhibition of human SR cells after 48 hrs by SRB assay
How it was run: (§2)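 NCI-60 panel cells; preliminary single-dose screen at 10−5 M, then five-dose testing at 10−4 to 10−8 M (tenfold steps) with 48 h exposure. SRB-stained optical density read before compound addition (time zero), after 48 h with compound, and with vehicle control. Percent growth is calculated against control. GI50 is the concentration giving 50% reduction in net growth relative to day-0 cell number.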

[2] = Growth inhibition of human LOXIMVI cells after 48 hrs by SRB assay; details: LOX IMVI; how it was run: as §1
SK-OV-3 = assay: Growth inhibition of human SKOV3 cells after 48 hrs by SRB assay; details: SK-OV-3, 48 h; how it was run: as §1
SK-MEL-2 = assay: Growth inhibition of human SK-MEL-2 cells after 48 hrs by SRB assay; details: SK-MEL-2, 48 h; how it was run: as §1
OVCAR-5 = assay: Growth inhibition of human OVCAR5 cells after 48 hrs by SRB assay; details: OVCAR-5, 48 h; how it was run: as §1
SK-MEL-28 = assay: Growth inhibition of human SK-MEL-28 cells after 48 hrs by SRB assay; details: SK-MEL-28, 48 h; how it was run: as §1
OVCAR-4 = assay: Growth inhibition of human OVCAR4 cells after 48 hrs by SRB assay; details: OVCAR-4, 48 h; how it was run: as §1
HT-29 = assay: Growth inhibition of human HT-29 cells after 48 hrs by SRB assay; details: HT-29, 48 h; how it was run: as §1
TK-10 = assay: Growth inhibition of human TK10 cells after 48 hrs by SRB assay; details: TK-10, 48 h; how it was run: as §2
NCI-H522 = assay: Growth inhibition of human NCI-H522 cells after 48 hrs by SRB assay; details: NCI-H522, 48 h; how it was run: as §1
HCT-116 = assay: Growth inhibition of human HCT116 cells after 48 hrs by SRB assay; details: HCT-116, 48 h; how it was run: as §1
[3] = Growth inhibition of human RPMI8226 cells after 48 hrs by SRB assay; details: RPMI-8226, 48 h; how it was run: as §1
UACC-62 = assay: Growth inhibition of human UACC62 cells after 48 hrs by SRB assay; details: UACC-62, 48 h; how it was run: as §2
ACHN = assay: Growth inhibition of human ACHN cells after 48 hrs by SRB assay; how it was run: as §1
[4] = Growth inhibition of human COLO205 cells after 48 hrs by SRB assay; details: COLO 205, 48 h; how it was run: as §1
K562 = assay: Growth inhibition of human K562 cells after 48 hrs by SRB assay; details: K562, 48 h; how it was run: as §1
SN12C = assay: Growth inhibition of human SN12C cells after 48 hrs by SRB assay; how it was run: as §1
OVCAR-8 = assay: Growth inhibition of human OVCAR8 cells after 48 hrs by SRB assay; details: OVCAR-8, 48 h; how it was run: as §1
MCF7 = assay: Growth inhibition of human MCF7 cells after 48 hrs by SRB assay; details: MCF7, 48 h; how it was run: as §1
PC-3 = assay: Growth inhibition of human PC3 cells after 48 hrs by SRB assay; details: PC-3, 48 h; how it was run: as §1
KM12 = assay: Growth inhibition of human KM12 cells after 48 hrs by SRB assay; details: KM12, 48 h; how it was run: as §1
A549 = assay: Growth inhibition of human A549/ATCC cells after 48 hrs by SRB assay; details: A549, 48 h; how it was run: as §1
CCRF-CEM = assay: Growth inhibition of human CCRF-CEM cells after 48 hrs by SRB assay; how it was run: as §1
MDA-MB-435 = assay: Growth inhibition of human MDA-MB-435 cells after 48 hrs by SRB assay; details: MDA-MB-435, 48 h; how it was run: as §1
[5] = Growth inhibition of human RXF393 cells after 48 hrs by SRB assay; details: RXF 393, 48 h; how it was run: as §1
[6] = Growth inhibition of human HCC2998 cells after 48 hrs by SRB assay; details: HCC 2998, 48 h; how it was run: as §1
NCI-H460 = assay: Growth inhibition of human NCI-H460 cells after 48 hrs by SRB assay; details: NCI-H460, 48 h; how it was run: as §1
IGROV-1 = assay: Growth inhibition of human IGROV1 cells after 48 hrs by SRB assay; details: IGROV-1, 48 h; how it was run: as §1
[7] = Growth inhibition of human NCI-ADR-RES cells after 48 hrs by SRB assay; how it was run: as §1
UO-31 = assay: Growth inhibition of human UO31 cells after 48 hrs by SRB assay; details: UO-31, 48 h; how it was run: as §2
[8] = Growth inhibition of human MOLT4 cells after 48 hrs by SRB assay; details: MOLT-4, 48 h; how it was run: as §1
[9] = Growth inhibition of human SF539 cells after 48 hrs by SRB assay; details: SF-539, 48 h; how it was run: as §1
MDA-MB-468 = assay: Growth inhibition of human MDA-MB-468 cells after 48 hrs by SRB assay; details: MDA-MB-468, 48 h; how it was run: as §1
[10] = Growth inhibition of human SF295 cells after 48 hrs by SRB assay; details: SF-295, 48 h; how it was run: as §1
SNB-19 = assay: Growth inhibition of human SNB19 cells after 48 hrs by SRB assay; details: SNB-19, 48 h; how it was run: as §1
OVCAR-3 = assay: Growth inhibition of human OVCAR3 cells after 48 hrs by SRB assay; details: OVCAR-3, 48 h; how it was run: as §1
M14 = assay: Growth inhibition of human M14 cells after 48 hrs by SRB assay; details: M14, 48 h; how it was run: as §1
SNB-75 = assay: Growth inhibition of human SNB75 cells after 48 hrs by SRB assay; details: SNB-75, 48 h; how it was run: as §2
HOP-62 = assay: Growth inhibition of human HOP62 cells after 48 hrs by SRB assay; details: HOP-62, 48 h; how it was run: as §1
SF-268 = assay: Growth inhibition of human SF268 cells after 48 hrs by SRB assay; details: SF-268, 48 h; how it was run: as §1
Malme-3M = assay: Growth inhibition of human MALME-3M cells after 48 hrs by SRB assay; how it was run: as §1
NCI-H23 = assay: Growth inhibition of human NCI-H23 cells after 48 hrs by SRB assay; details: NCI-H23, 48 h; how it was run: as §1
NCI-H226 = assay: Growth inhibition of human NCI-H226 cells after 48 hrs by SRB assay; details: NCI-H226, 48 h; how it was run: as §1
SK-MEL-5 = assay: Growth inhibition of human SK-MEL-5 cells after 48 hrs by SRB assay; details: SK-MEL-5, 48 h; how it was run: as §1
DU-145 = assay: Growth inhibition of human DU145 cells after 48 hrs by SRB assay; details: DU-145, 48 h; how it was run: as §1
A498 = assay: Growth inhibition of human A498 cells after 48 hrs by SRB assay; details: A498, 48 h; how it was run: as §1
786-0 = assay: Growth inhibition of human 786-0 cells after 48 hrs by SRB assay; details: 786-0, 48 h; how it was run: as §1
MDA-MB-231 = assay: Growth inhibition of human MDA-MB-231/ATCC cells after 48 hrs by SRB assay; details: MDA-MB-231, 48 h; how it was run: as §1
[11] = Growth inhibition of human HOP92 cells after 48 hrs by SRB assay; details: HOP-92, 48 h; how it was run: as §1
U-251 = assay: Growth inhibition of human U251 cells after 48 hrs by SRB assay; details: U-251, 48 h; how it was run: as §2
HCT-15 = assay: Growth inhibition of human HCT15 cells after 48 hrs by SRB assay; details: HCT-15, 48 h; how it was run: as §1
SW-620 = assay: Growth inhibition of human SW620 cells after 48 hrs by SRB assay; details: SW-620, 48 h; how it was run: as §2
[12] = Growth inhibition of human BT549 cells after 48 hrs by SRB assay; details: BT-549, 48 h; how it was run: as §1

## COc1cc(/C=C/c2cc3ccccc3[nH]2)cc(OC)c1OC
CAKI-1
  GI50: 382 nM
[1]
  GI50: 257 nM
HL-60(TB)
  GI50: 347 nM
SR
  GI50: 241 nM
[2]
  GI50: 664 nM
SK-OV-3
  GI50: 676 nM
SK-MEL-2
  GI50: 426 nM
OVCAR-5
  GI50: 963 nM
SK-MEL-28
  GI50: 944 nM
OVCAR-4
  GI50: 691 nM
HT-29
  GI50: 335 nM
TK-10
  GI50: 21600 nM
NCI-H522
  GI50: 294 nM
HCT-116
  GI50: 534 nM
[3]
  GI50: 388 nM
UACC-62
  GI50: 465 nM
ACHN
  GI50: 620 nM
[4]
  GI50: 343 nM
K562
  GI50: 393 nM
SN12C
  GI50: 1640 nM
OVCAR-8
  GI50: 587 nM
MCF7
  GI50: 395 nM
PC-3
  GI50: 381 nM
KM12
  GI50: 436 nM
A549
  GI50: 624 nM
CCRF-CEM
  GI50: 368 nM
MDA-MB-435
  GI50: 150 nM
[5]
  GI50: 275 nM
[6]
  GI50: 2250 nM
NCI-H460
  GI50: 374 nM
IGROV-1
  GI50: 504 nM
[7]
  GI50: 365 nM
UO-31
  GI50: 172 nM
[8]
  GI50: 854 nM
[9]
  GI50: 231 nM
MDA-MB-468
  GI50: 285 nM
[10]
  GI50: 311 nM
SNB-19
  GI50: 461 nM
OVCAR-3
  GI50: 234 nM
M14
  GI50: 332 nM
SNB-75
  GI50: 329 nM
HOP-62
  GI50: 933 nM
SF-268
  GI50: 708 nM
Malme-3M
  GI50: 388 nM
NCI-H23
  GI50: 677 nM
NCI-H226
  GI50: 559 nM
SK-MEL-5
  GI50: 305 nM
DU-145
  GI50: 384 nM
A498
  GI50: 281 nM
786-0
  GI50: 802 nM
MDA-MB-231
  GI50: 1300 nM
[11]
  GI50: 201 nM
U-251
  GI50: 442 nM
HCT-15
  GI50: 469 nM
SW-620
  GI50: 333 nM
[12]
  GI50: 938 nM
